Results taken from paper PMC7203960 (ACS Omega, 2020).

Key:
[1] = Radical scavenging activity by DPPH method
Summary of the method: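 DPPH (1.6 mg in 50 mL DMSO), 1.5 mL, was mixed with 1.5 mL of test compound at 100 μg/mL. The mixture stood 45 min at ambient temperature in the dark, then absorbance was read at 517 nm. Blank DPPH solution served as control. Scavenging % was computed from control and sample absorbances, in triplicate.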

[2] = CellTiter-Glo luminescent cell viability assay, non-cancerous cell line MRC5; type: cell-based; conditions: human, MRC5 cells (non-cancerous cell line)
Summary of the method: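 Test compounds were made up as 100 mM DMSO stocks and diluted to 0.1 mM in sterile PBS. Cells were seeded at 1500 cells/well in 384-well plates and held 24 h before 72 h exposure. Viability was read by CellTiter-Glo luminescence on a microplate reader.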

AsPC1 = test: CellTiter-Glo luminescent cell viability assay, AsPC1; type: cell-based; conditions: Homo sapiens, ASPC1, 72 h, read-out: IC50 AsPC1
Summary of the method: (§1)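 AsPC1 and SW1990 human pancreatic cancer cells were obtained from ATCC and grown in RPMI with FBS, penicillin 100 IU/mL and streptomycin 100 μg/mL at 37 °C in 5% CO2. Compounds were made up as 100 mM DMSO stocks and diluted to 0.1 mM in sterile PBS. Cells were seeded at 1500 cells/well, held 24 h, then treated 72 h. Viability was read by CellTiter-Glo luminescence, in triplicate.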

SW1990 = test: CellTiter-Glo luminescent cell viability assay, SW1990; type: cell-based; conditions: Homo sapiens, SW1990, 72 h, read-out: IC50 SW1990
Summary of the method: as §1

Row | SMILES | % scavenging (DPPH) ([1]; 100 μg/mL, 45 min incubation, absorbance at 517 nm, triplicate) | IC50 ([1]; read-out: IC50 (DPPH radical scavenging), DPPH method) | IC50 at 72 h [2] | IC50 (AsPC1) | IC50 (SW1990)
1 | O=C1O[C@H]([C@@H](O)CO)C(O)=C1O [AA, ascorbic acid] | 88.75 ± 0.89% | 170 µM |  |  | 
2 | Nc1ccn([C@@H]2O[C@H](CO)[C@@H](O)C2(F)F)c(=O)n1 [gemcitabine] |  |  | 54.17 ± 0.2 µM | 39.3 ± 4.44 µM | 35.1 ± 1.78 µM
